Only some compounds are listed: those with a hit (about 4.8% of all), similar ones and a draw of the others.
PAFAH1B2 FP inh: inhibitors of human PAFAH1B2 | inhibition, % at 3.39 µM | recombinant PAFAH1B2, FP-rhodamine activity probe, fluorescence polarization | 340,000 compounds, 1.2% hits | AID 492953;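 active = inhibition above the mean of all tested compounds plus 3 SD, cut at about 24% in these data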;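 also: 0% = enzyme with DMSO and 100% = wells lacking PAFAH1B2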
PAFAH1B3 inh: PAFAH1B3 (human) inhibition. 340,000 compounds, 0.28% hits. AID 492972. recombinant PAFAH1B3, FP-rhodamine probe, fluorescence polarization. inhibition, % at 3.39 µM;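 active = inhibition above the screen-wide average of all tested compounds plus 3 SD, cut at about 25% in these data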;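 also: 0% = enzyme with DMSO only and 100% = wells lacking PAFAH1B3 protein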
UCH37 inh: blocks the human deubiquitinase UCH37; Q9Y5K5; purified proteasome/UCH37, Ub-AMC cleavage fluorescence; inhibition, % (test concentration not listed); 330,000 compounds, 0.33% hits; AID 588478;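 active = mean inhibition over replicate wells above about 20%, limit read from the data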;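 also: 0% = compound-free wells with enzyme and 100% = wells lacking proteasome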
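Material: human UCH37 enzyme supplied as purified proteasome complex. Measure: % inhibition of Ub-AMC cleavage fluorescence. Medium: pH 7.4 Tris-HCl (50 mM) with ovalbumin, ATP-MgCl2, DTT. Times: 30 min preincubation with enzyme, 25 min cleavage at room temperature. Detection: AMC fluorescence intensity at 355/460 nm.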
pPAFAH inh: pPAFAH (human) enzyme inhibition | recombinant pPAFAH, FP-rhodamine probe fluorescence polarization | 330,000 compounds, 1.5% hits | AID 463082 | Q13093 | inhibition, % at 3.39 µM;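 active = inhibition above the mean inhibition across the screen plus 3 SD, cut at about 25% in these data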;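 also: inhibitors block binding of the rhodamine activity-based probe so polarization drops; 0% = enzyme with DMSO and 100% = wells lacking pPAFAH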
Target sequence (Q13093 whole entry, looked up): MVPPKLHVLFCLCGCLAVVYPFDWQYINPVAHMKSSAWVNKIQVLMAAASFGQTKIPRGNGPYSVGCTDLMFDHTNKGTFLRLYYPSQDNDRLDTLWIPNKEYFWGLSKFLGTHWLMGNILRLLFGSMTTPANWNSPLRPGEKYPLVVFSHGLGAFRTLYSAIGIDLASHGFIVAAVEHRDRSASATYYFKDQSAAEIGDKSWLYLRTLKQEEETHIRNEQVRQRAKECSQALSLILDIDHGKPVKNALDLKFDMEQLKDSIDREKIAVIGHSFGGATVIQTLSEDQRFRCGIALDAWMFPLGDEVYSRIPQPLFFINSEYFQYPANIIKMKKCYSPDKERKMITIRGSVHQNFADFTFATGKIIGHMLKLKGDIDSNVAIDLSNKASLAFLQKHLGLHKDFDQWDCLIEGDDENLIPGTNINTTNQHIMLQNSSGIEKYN
PAFAH2 FP inh: inhibitors of human PAFAH2. Q99487. recombinant PAFAH2, FP-rhodamine activity probe, fluorescence polarization. inhibition, % at 3.39 µM. 340,000 compounds, 0.99% hits. AID 492956;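 active = inhibition above the mean over all tested compounds plus 3 SD, cut at about 30% in these data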;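 also: inhibitors block probe labeling of enzyme so polarization drops; 0% = enzyme with DMSO and 100% = wells lacking PAFAH2 protein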
GRIN3A LBD mod: modulates the human NR3A ligand-binding domain; 340,000 compounds, 2.5% hits; NR3A LBD differential scanning fluorimetry, Tm shift; 0% = protein alone, 100% = glycine-bound protein; AID 1259313; Tm shift relative to glycine control, % at 25 µM;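 active = melting temperature shift of at least 10% of the positive control shift, at one fixed dose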
PAFAH2 confirm: PAFAH2 (human) inhibition, confirmed; shares compounds with PAFAH2 FP inh; recombinant PAFAH2, FP-rhodamine activity probe, fluorescence polarization; inhibition, % at 3.39 µM; 2,300 compounds, 65% hits;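 active = mean inhibition over three repeats above a set limit taken from the earlier primary screen, cut at about 30% in these data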;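 also: inhibitor blocks binding of rhodamine activity probe so polarization falls; 0% = enzyme with DMSO and 100% = wells lacking PAFAH2 protein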
Starred values were filed as active, the others as inactive.

O=C(COC(=O)c1c2c(nc3ccccc13)/C(=C/c1ccco1)CC2)NC1CCCC1 was read as PAFAH1B2 FP inh 4, PAFAH1B3 inh 18, UCH37 inh -74, PAFAH2 FP inh 36*, GRIN3A LBD mod -5 and PAFAH2 confirm 7.
`CCOc1ccc(NC(=S)NN=C(C)Cc2ccc(OC)cc2)cc1` gave UCH37 inh 1.
For COc1cccc(NC(=O)COC(=O)c2ccc(F)cc2F)c1 the results were PAFAH1B2 FP inh 4, PAFAH1B3 inh 2, UCH37 inh 3, pPAFAH inh 21, PAFAH2 FP inh 73*, GRIN3A LBD mod -1 and PAFAH2 confirm 61*.
For CCN(CC)S(=O)(=O)c1ccc(Cl)c(NC(=O)COC(=O)c2c(C)noc2C)c1 the results were PAFAH1B2 FP inh -5, PAFAH1B3 inh 1, UCH37 inh 4, pPAFAH inh 7, PAFAH2 FP inh 7 and GRIN3A LBD mod -1.
Screening Oc1ccc2c(c1)OCC1(O)Cc3cc(O)c(O)cc3C21 (centres undefined) returned PAFAH1B2 FP inh 13, PAFAH1B3 inh 11, PAFAH2 FP inh 34*, GRIN3A LBD mod -1 and PAFAH2 confirm 12.
`COc1ccc(C(=O)O/N=C(/c2ccccc2)c2ccncc2)cc1OC` gave PAFAH1B2 FP inh 14, PAFAH1B3 inh 6, pPAFAH inh 2, PAFAH2 FP inh 74*, GRIN3A LBD mod -1 and PAFAH2 confirm 80*.
For CCC(=O)N(C)/C=C1\Sc2ccccc2C1=O the results were PAFAH1B2 FP inh -1, PAFAH1B3 inh -4, UCH37 inh 4, pPAFAH inh 5, PAFAH2 FP inh 5 and GRIN3A LBD mod 2.
Screening O=C(COC(=O)c1ccc(Cl)nc1)Nc1cc(S(=O)(=O)N2CCCCC2)ccc1Cl returned PAFAH1B2 FP inh 0, PAFAH1B3 inh 6, UCH37 inh 3, pPAFAH inh 3, PAFAH2 FP inh 38*, GRIN3A LBD mod -5 and PAFAH2 confirm 13.
`CC(=NNC(=O)c1ccc(N2CCCC2=O)cc1)c1ccccc1` gave UCH37 inh 2.
Screening Cc1ccsc1C=NNc1nc(=O)[nH]nc1C returned UCH37 inh 15.
O=c1oc(-c2ccccc2F)nc2c1cnn2-c1ccccc1 was read as PAFAH1B2 FP inh 4, PAFAH1B3 inh 8, UCH37 inh -16, pPAFAH inh 0, PAFAH2 FP inh 74*, GRIN3A LBD mod 2 and PAFAH2 confirm 45*.
Cc1ccccc1-c1nc2sc3c(c2c(=O)o1)CCC3 was read as PAFAH1B2 FP inh -2, PAFAH1B3 inh 9, UCH37 inh -2, pPAFAH inh 17, PAFAH2 FP inh 76*, GRIN3A LBD mod 2 and PAFAH2 confirm 80*.
For Cc1ccc(CC(=O)NN=Cc2ccc3c(c2)OCO3)cc1 the results were UCH37 inh -1.
CC(C)Oc1ccc(C(=O)OCC(=O)c2ccc[nH]2)cc1 was read as PAFAH1B2 FP inh 2, PAFAH1B3 inh 5, UCH37 inh 5, pPAFAH inh 8, PAFAH2 FP inh 54*, GRIN3A LBD mod 2 and PAFAH2 confirm 36*.
Screening COc1ccccc1/C=C/C(=O)OCC(=O)N1CCc2ccccc21 returned PAFAH1B2 FP inh 2, PAFAH1B3 inh 5, UCH37 inh -12, pPAFAH inh 1, PAFAH2 FP inh 77*, GRIN3A LBD mod 0 and PAFAH2 confirm 71*.
For COc1ccc(CCNC(=O)COC(=O)/C=C/c2ccc(OC)cc2OC)cc1 the results were PAFAH1B2 FP inh 5, PAFAH1B3 inh 13, UCH37 inh -2, pPAFAH inh 20, PAFAH2 FP inh 72*, GRIN3A LBD mod 0 and PAFAH2 confirm 58*.

Assay outcomes as filed in PubChem.
